Type in all cases: cell-based, human
Data set [1] relates to mitochondria of MCF-7 cells. Description: Mitochondria targeting, quantification in isolated mitochondria. The note with it: 10 μg/mL Dox equivalent, flow cytometry, n=3. The procedure, abridged: (§1)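 HeLa cells (DMEM) or MCF-7 cells (RPMI-1640), both with 10% FBS, grown at 37 °C, 5% CO2 and treated in 12-well plates with test compound (10 μg/mL Dox equivalent). Collected into mitochondria extraction reagent on ice for 10 min, then homogenised. Spun at 600×g for 10 min; supernatant spun at 11,000×g for 10 min. Pelleted mitochondria analysed for Dox by flow cytometry.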

Data set [2] concerns mitochondria of HeLa cells. The description is as above. The following applies: 10 μg/mL Dox equivalent, flow cytometry, n=3. The procedure, abridged:
as §1
Background: Flow cytometry measures light scatter and fluorescence of single cells or particles in a stream.

The next data set concerns MCF-7/ADR cells. Kind of data set: Dox efflux assay. The procedure, abridged: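 MCF-7/ADR and MCF-7 cells, in RPMI-1640 with 10% FBS and penicillin/streptomycin (1 μg/mL doxorubicin added to maintain the ADR line), loaded with test compound (10 µg/mL Dox equivalent) for 4 h. Washed, then chased in fresh drug-free medium for 2 or 4 h at 37 °C. Collected and PBS-washed; retained Dox read by flow cytometry. Efflux ratio from retained versus initial uptake; mean ± SD, n=3.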

The results in this text go back to publication PMC6542785 (Acta Pharmaceutica Sinica. B, 2018).

For the molecule `COc1cccc2c1C(=O)c1c(O)c3c(c(O)c1C2=O)C[C@@](O)(C(=O)CO)C[C@@H]3O[C@H]1C[C@H](N)[C@H](O)[C@H](C)O1` [Dox, doxorubicin], the mitochondria distribution in data set [1] and in data set [2] was under 5% throughout. Further, the “Dox efflux rate in MCF-7/ADR, fold higher than in MCF-7 cells” value was 1.74 fold in the data set on MCF-7/ADR cells (2 h in drug-free medium after 4 h loading) and 2.08 fold with MCF-7/ADR cells (4 h in drug-free medium after 4 h loading).
